pEC50, pIC50: −log10 of the molar value.
How the values were obtained:
[1] = test system: human MDR1; assay: Permeability across apical to basolateral side in MDCK cells transfected with human MDR1 at 5 uM by LC-MS/MS analysis; conditions: dog
[2] = test system: human MDR1; assay: Efflux ratio of permeability across basolateral to apical over apical to basolateral side in MDCK cells transfected with human MDR1 at 5 uM by LC-MS/MS analysis; conditions: dog
[3] = Oral bioavailability in […] rat at 1 or 5 mg/kg; format: ADME, organism-based; conditions: in vivo
How it was run: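 Rat PK: iv dosing at 0.4 or 1 mg/kg as a 60% PEG solution, po dosing at 1 or 5 mg/kg as an aqueous suspension with 1% methylcellulose.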

[4] = biological target: Hepatocyte growth factor receptor (Homo sapiens) (UniProt P08581); assay: Inhibition of Met (unknown origin) at 1 uM by FRET method
How it was run: (§1)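 Single-point screen at 1 uM against a panel of 58 representative kinases. Readout was labeled-peptide phosphorylation by FRET (Z′-LYTE), using the vendor's protocols.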

[5] = biological target: Mitogen-activated protein kinase kinase kinase 11 (Homo sapiens, UniProt Q16584); assay: Inhibition of MLK3 (unknown origin) at 1 uM by FRET method; how it was run: as §1
[6] = biological target: Serine/threonine-protein kinase mTOR (Homo sapiens) (UniProt P42345); assay: Inhibition of mTOR (unknown origin) at 1 uM by FRET method; how it was run: as §1
[7] = biological target: Mitogen-activated protein kinase 14 (Homo sapiens) (UniProt Q16539); assay: Inhibition of p38alpha (unknown origin) at 1 uM by FRET method; how it was run: as §1
[8] = biological target: cAMP-dependent protein kinase (PKA) (Homo sapiens) (UniProt P22694+P17612+P22612); assay: Inhibition of PKA (unknown origin) at 1 uM by FRET method; format: protein assay; how it was run: as §1
[9] = biological target: Ribosomal protein S6 kinase alpha-3 (Homo sapiens) (UniProt P51812); assay: Inhibition of Rsk2 (unknown origin) at 1 uM by FRET method; how it was run: as §1
[10] = biological target: TAK1/TAB1 (Homo sapiens) (UniProt Q15750+O43318); assay: Inhibition of TAK1-TAB1 (unknown origin) at 1 uM by FRET method; format: protein-complex assay; how it was run: as §1
[11] = biological target: Angiopoietin-1 receptor (Homo sapiens) (UniProt Q02763); assay: Inhibition of Tie2 (unknown origin) at 1 uM by FRET method; how it was run: as §1
[12] = biological target: Tyrosine-protein kinase ABL1 (Homo sapiens) (UniProt P00519); assay: Inhibition of Abl (unknown origin) at 1 uM by FRET method
How it was run: (§2)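 SelectScreen panel of 58 kinases, each tested at a single 1 µM compound concentration. Read-out was Z′-LYTE FRET of labeled peptide phosphorylation, run by the vendor's protocols, reported as percent inhibition.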

[13] = biological target: Cyclin-dependent kinase 1/cyclin B1 (Homo sapiens) (UniProt P06493+P14635); assay: Inhibition of CDK1/cyclinB (unknown origin) at 1 uM by FRET method; format: protein-complex assay; how it was run: as §2
[14] = biological target: CDK8/Cyclin C (Homo sapiens) (UniProt P49336+P24863); assay: Inhibition of […]/cyclinC (unknown origin) at 1 uM by FRET method; format: protein-complex assay; how it was run: as §2
[15] = biological target: Macrophage colony-stimulating factor 1 receptor (Homo sapiens, UniProt P07333); assay: Inhibition of CSF1R (unknown origin) at 1 uM by FRET method; how it was run: as §2
[16] = biological target: Myotonin-protein kinase (Homo sapiens) (UniProt Q09013); assay: Inhibition of DMPK (unknown origin) at 1 uM by FRET method; how it was run: as §2
[17] = biological target: Receptor tyrosine-protein kinase erbB-2 (Homo sapiens) (UniProt P04626); assay: Inhibition of ErbB2 (unknown origin) at 1 uM by FRET method; how it was run: as §2
[18] = biological target: Tyrosine-protein kinase JAK3 (Homo sapiens) (UniProt P52333); assay: Inhibition of JAK3 (unknown origin) at 1 uM by FRET method; how it was run: as §2
[19] = biological target: Mitogen-activated protein kinase kinase kinase kinase 4 (Homo sapiens) (UniProt O95819); assay: Inhibition of MAP4K4 (unknown origin) at 1 uM by FRET method; how it was run: as §2
[20] = biological target: Receptor-type tyrosine-protein kinase FLT3 (Homo sapiens, UniProt P36888); assay: Inhibition of Flt3 (unknown origin) by FRET method
[21] = biological target: T1, Proto-oncogene tyrosine-protein kinase Src (Homo sapiens, UniProt P12931); assay: Inhibition of Src (unknown origin) by FRET method
How it was run: (§3)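 Biochemical IC50 determination from a 10-point dose-response in an enzymatic Z′-LYTE assay. Labeled-peptide phosphorylation was read by FRET under the vendor's protocols.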

[22] = biological target: Mitogen-activated protein kinase 8 (Homo sapiens, UniProt P45983); assay: Inhibition of JNK1 (unknown origin) by FRET method
How it was run: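 JNK1, JNK2 and JNK3 IC50 values came from a 10-point dose–response enzymatic assay.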

[23] = biological target: Mitogen-activated protein kinase kinase kinase 10 (Homo sapiens, UniProt Q02779); assay: Inhibition of MLK2 (unknown origin) by FRET method; how it was run: as §3
[24] = Neuroprotective activity in Wistar rat DRG neuronal cells by neurodegeration assay; format: functional, cell-based
[25] = test system: Mus musculus; assay: Unbound fraction in brain in mouse at 50 mg/kg, po at 6 hr; format: ADME, organism-based; conditions: in vivo
[26] = biological target: T1, Proto-oncogene tyrosine-protein kinase Src; conditions: 1 uM
[27] = biological target: Receptor-type tyrosine-protein kinase FLT3 (Homo sapiens) (UniProt P36888); conditions: 1 uM

T1 sequence (P12931 2-536 limits assumed): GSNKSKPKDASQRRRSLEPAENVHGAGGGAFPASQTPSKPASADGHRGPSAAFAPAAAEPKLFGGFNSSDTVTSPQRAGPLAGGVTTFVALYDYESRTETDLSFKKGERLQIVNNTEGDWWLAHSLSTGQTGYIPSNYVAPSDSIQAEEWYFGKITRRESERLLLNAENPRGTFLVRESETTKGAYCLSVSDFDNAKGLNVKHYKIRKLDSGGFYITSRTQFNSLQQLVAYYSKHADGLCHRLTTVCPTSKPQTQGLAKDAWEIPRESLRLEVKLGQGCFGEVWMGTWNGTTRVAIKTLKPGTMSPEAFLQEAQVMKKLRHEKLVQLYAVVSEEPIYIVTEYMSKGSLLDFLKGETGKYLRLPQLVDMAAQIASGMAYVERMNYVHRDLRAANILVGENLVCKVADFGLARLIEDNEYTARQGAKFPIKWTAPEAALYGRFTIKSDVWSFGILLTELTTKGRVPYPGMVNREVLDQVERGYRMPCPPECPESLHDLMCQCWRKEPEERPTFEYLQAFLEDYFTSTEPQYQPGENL
Sequence of Mitogen-activated protein kinase kinase kinase 11 (Q16584 whole entry, looked up): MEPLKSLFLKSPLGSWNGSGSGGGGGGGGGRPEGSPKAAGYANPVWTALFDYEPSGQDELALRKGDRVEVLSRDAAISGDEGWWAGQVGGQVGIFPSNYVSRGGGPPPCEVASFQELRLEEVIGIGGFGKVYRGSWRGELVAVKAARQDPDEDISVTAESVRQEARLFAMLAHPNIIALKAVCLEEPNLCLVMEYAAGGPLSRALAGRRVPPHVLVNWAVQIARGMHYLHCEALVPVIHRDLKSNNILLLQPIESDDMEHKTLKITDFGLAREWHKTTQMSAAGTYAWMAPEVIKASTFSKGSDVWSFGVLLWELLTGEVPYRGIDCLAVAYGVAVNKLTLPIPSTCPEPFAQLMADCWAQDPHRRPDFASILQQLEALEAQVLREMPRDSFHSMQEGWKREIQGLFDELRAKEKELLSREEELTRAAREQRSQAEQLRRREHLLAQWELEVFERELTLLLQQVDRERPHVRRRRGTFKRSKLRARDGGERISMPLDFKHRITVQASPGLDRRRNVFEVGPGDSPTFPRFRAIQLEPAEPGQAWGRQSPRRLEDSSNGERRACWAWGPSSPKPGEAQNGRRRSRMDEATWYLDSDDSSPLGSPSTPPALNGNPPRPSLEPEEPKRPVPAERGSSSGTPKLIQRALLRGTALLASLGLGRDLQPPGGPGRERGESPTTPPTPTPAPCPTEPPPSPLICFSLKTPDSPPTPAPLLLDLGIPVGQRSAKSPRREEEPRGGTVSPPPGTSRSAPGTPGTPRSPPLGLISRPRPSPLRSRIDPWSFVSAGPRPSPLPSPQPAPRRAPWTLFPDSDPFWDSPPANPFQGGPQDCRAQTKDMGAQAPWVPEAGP
Sequence of Myotonin-protein kinase (Homo sapiens) (Q09013 whole entry): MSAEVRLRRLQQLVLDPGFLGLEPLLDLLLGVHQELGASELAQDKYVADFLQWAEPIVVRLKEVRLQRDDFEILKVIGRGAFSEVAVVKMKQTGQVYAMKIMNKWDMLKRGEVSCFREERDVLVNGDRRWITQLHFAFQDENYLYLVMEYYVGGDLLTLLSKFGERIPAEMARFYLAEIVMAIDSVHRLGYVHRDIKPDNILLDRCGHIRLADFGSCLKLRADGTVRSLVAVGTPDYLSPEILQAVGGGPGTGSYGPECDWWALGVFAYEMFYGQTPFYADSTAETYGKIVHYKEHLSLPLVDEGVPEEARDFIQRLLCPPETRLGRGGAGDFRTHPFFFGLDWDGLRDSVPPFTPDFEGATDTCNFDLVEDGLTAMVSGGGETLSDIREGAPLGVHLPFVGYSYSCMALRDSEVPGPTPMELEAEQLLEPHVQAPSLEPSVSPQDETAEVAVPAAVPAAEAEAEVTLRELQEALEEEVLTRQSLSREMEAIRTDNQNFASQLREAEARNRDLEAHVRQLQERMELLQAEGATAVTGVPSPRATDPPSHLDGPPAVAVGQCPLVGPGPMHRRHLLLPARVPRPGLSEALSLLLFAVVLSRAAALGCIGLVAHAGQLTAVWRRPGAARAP
Sequence of Mitogen-activated protein kinase kinase kinase 10 (Q02779 whole entry): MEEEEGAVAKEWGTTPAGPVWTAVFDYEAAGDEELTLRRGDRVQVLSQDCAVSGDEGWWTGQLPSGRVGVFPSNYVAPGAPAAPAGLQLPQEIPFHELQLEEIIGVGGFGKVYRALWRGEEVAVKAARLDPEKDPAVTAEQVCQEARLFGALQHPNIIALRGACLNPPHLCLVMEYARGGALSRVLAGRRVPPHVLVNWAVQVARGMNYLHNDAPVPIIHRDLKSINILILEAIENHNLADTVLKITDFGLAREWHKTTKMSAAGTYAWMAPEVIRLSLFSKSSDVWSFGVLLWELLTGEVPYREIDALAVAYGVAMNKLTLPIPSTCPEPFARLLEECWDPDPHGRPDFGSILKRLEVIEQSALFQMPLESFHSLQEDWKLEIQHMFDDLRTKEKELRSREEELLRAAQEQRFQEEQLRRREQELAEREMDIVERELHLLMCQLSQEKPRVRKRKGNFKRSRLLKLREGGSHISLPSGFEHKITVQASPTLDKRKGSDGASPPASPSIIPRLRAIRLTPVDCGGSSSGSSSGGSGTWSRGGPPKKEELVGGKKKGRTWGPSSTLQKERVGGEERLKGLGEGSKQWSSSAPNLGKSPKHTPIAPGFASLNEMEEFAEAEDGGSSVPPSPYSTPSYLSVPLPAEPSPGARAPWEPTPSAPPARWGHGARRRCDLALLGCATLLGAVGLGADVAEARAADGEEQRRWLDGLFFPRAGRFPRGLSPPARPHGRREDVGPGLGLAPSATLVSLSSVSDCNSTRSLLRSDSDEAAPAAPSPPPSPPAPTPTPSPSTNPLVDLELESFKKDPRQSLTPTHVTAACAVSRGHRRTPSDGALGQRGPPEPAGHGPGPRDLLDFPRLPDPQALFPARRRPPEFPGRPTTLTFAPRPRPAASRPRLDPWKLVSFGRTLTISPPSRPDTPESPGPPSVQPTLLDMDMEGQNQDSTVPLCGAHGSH
Sequence of Hepatocyte growth factor receptor (Homo sapiens) (P08581 whole entry): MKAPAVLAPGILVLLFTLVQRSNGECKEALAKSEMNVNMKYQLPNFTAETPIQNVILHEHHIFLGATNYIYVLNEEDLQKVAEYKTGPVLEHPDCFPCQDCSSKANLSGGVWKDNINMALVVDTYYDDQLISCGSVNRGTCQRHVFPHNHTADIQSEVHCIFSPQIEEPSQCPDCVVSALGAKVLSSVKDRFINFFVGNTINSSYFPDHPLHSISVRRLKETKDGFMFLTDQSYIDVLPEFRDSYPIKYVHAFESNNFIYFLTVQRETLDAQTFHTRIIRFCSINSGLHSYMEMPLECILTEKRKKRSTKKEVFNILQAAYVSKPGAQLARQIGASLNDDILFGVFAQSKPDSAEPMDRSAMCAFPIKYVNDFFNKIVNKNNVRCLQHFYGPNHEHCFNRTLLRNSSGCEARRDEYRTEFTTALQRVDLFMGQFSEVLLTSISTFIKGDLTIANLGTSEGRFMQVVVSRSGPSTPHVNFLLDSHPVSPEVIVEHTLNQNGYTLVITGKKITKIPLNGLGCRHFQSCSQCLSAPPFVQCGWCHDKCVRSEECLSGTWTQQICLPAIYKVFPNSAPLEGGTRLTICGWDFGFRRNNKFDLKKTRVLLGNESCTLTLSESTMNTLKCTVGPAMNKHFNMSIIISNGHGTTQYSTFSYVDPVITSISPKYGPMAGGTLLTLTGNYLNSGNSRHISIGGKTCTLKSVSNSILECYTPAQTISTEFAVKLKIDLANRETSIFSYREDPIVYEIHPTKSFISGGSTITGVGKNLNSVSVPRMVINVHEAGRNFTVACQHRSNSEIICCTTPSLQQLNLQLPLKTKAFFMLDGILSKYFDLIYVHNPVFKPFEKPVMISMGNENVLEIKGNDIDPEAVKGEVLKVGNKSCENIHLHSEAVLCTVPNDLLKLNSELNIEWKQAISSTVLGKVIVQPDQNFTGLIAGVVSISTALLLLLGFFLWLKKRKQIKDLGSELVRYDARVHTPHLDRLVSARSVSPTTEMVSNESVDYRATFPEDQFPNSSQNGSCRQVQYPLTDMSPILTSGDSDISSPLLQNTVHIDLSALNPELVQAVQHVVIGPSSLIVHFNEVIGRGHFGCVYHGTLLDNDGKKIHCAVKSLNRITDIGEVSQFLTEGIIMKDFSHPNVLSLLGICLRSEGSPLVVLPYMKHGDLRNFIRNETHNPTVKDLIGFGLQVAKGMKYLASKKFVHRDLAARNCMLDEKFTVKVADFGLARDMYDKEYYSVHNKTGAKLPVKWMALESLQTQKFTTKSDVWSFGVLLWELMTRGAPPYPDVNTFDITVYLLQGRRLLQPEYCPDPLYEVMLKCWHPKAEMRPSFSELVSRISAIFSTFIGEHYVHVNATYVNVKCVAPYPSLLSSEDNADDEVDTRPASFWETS
Sequence of Mitogen-activated protein kinase 8 (P45983 whole entry): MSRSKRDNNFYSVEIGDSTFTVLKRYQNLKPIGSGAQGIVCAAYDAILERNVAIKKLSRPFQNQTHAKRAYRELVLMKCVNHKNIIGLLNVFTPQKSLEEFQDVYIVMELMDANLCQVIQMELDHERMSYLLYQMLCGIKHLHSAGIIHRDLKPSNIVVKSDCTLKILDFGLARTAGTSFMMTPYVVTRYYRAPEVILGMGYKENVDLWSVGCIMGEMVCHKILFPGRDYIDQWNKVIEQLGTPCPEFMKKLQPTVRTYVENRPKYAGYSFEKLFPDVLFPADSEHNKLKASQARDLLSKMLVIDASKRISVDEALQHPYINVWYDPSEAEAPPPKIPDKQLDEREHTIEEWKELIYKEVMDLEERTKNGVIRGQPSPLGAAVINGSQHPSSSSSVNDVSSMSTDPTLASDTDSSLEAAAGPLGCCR

- Papp A→B at 5 µM [1]: 8.8 ×10⁻⁶ cm/s
- efflux ratio at 5 µM [2]: 1.4
- bioavailability [3]: 58%
- inhibition [4]: 23.4%
- inhibition [5]: 1.4%
- inhibition [6]: 9.2%
- inhibition [7]: 14.6%
- inhibition [8]: 4%
- inhibition [9]: 5.7%
- inhibition [10]: 13.6%
- inhibition [11]: 1.8%
- inhibition [12]: 8.4%
- inhibition [13]: 13.5%
- inhibition [14]: 11.6%
- inhibition [15]: 51.8%
- inhibition [16]: 12%
- inhibition [17]: 1%
- inhibition [18]: 12.5%
- inhibition [19]: 12.1%
- pIC50 [20]: 6.49
- pIC50 [21]: 6.00
- pIC50 [22]: 5.98
- pIC50 [23]: < 5.00
- pEC50 [24]: 5.67
- Drug uptake(free) [25]: 0.05 µM
- inhibition [26]: 55.4%
- inhibition [27]: 65.4%
SMILES: N#Cc1ccnc(Nc2cc(C3CCN(C4COC4)CC3)n(C3CCCC3)n2)c1

— ChEMBL document CHEMBL3627690, “Scaffold-Hopping and Structure-Based Discovery of Potent, Selective, And Brain Penetrant N-(1H-Pyrazol-3-yl)pyridin-2-amine Inhibitors of Dual Leucine Zipper Kinase (DLK, MAP3K12)” (J Med Chem, 2015)
